One data set has as its system Giardia intestinalis. The data set can be described thus: Antimicrobial activity against Giardia intestinalis IMSS:0696:1 after 48 hrs. Type of data set: functional, organism-based. The conditions noted are these: Giardia duodenalis, IMSS:0696:1, 48 h. In outline: (§1)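 Trophozoites (4 × 10⁴) exposed 48 h at 37 °C to increasing compound concentrations; DMSO-medium negative control. Then washed and subcultured 48 h in fresh drug-free medium before counting. IC50 by probit analysis; triplicate, repeated at least twice. Giardia grown in modified TYI-S-33 with 10% calf serum and bovine bile. Trichomonas and Entamoeba grown in TYI-S-33 with 10% bovine serum.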

The test system of another data set is Entamoeba histolytica. Nature of the data set: Antimicrobial activity against Entamoeba histolytica HM-1:IMSS after 48 hrs. Format: functional, organism-based. In outline:
as §1

Another data set concerns Trichomonas vaginalis. Nature of the data set: Antimicrobial activity against Trichomonas vaginalis GT3 after 48 hrs. Format: functional, organism-based. The conditions noted are these: GT3, 48 h. In outline: as §1
Another data set deals with Trypanosoma cruzi. The data set can be described thus: Antimicrobial activity against epimastigotes form of Trypanosoma cruzi MHOM/MX/1994/Ninoa after 72 hrs. Format: functional, organism-based. In outline:
(§2)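 Parasites grown at 26 °C in Schneider's drosophila medium with 10% FBS and penicillin. 10,000 L. mexicana promastigotes or 20,000 T. cruzi epimastigotes per well, at 10, 5, 2.5 and 1.25 µg/mL. Untreated parasite cultures included. 72 h at 26 °C, then parasites counted directly in a Neubauer chamber. IC50 by probit analysis.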

A further data set concerns Leishmania mexicana. Nature of the data set: Antimicrobial activity against promastigotes form of Leishmania mexicana MHOM/MX/ISETGS after 72 hrs. Format: functional, organism-based. In outline: as §2
Data set [1] concerns Mycobacterium tuberculosis. Nature of the data set: Antimicrobial activity against Mycobacterium tuberculosis H37Rv ATTC 27294 by microplate alamar blue assay. Format: functional, organism-based. The method, boiled down: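 Inoculum from a log-phase culture adjusted to McFarland 1, then diluted 1:50 in Middlebrook 7H9 broth to 6 × 10⁶ CFU/mL and prepared just before inoculation. Compounds tested from […]. Ethambutol served as positive internal standard. MIC read by Alamar Blue. Done in triplicate.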

Data set [2] in a line: Selectivity index, ratio of CC50 for african green monkey Vero cells to IC50 for Giardia intestinalis IMSS:0696:1. Format: functional. In outline: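 SI computed as CC50 in VERO cells divided by IC50 against the parasite.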
The nature of data set [3]: Cytotoxicity against african green monkey Vero cells after 72 hrs by MTT assay. Type of data set: cell-based. The conditions noted are these: chlorocebus sabaeus. The method, boiled down: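 VERO cells (1.5 × 10⁴) grown in DMEM with 10% FBS at 37 °C, 5% CO₂. Seeded and grown 24–48 h, then treated at >80% confluence with 6.25–100 µg/mL (DMSO ≤0.05%) for 72 h. MTT added for 4 h at 37 °C. Formazan dissolved in acidified isopropanol and read at OD 540 nm. CC50 from triplicates.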

pIC50: −log10 of the molar value. In brackets after ≈: the same amount, converted by molar mass.

Consider `COc1ccc(NC(=O)NCCNc2ccnc3cc(Cl)ccc23)cc1`, for which the pIC50 in the data set with Giardia intestinalis was 6.23; in the data set with Entamoeba histolytica it was 4.97; with Trichomonas vaginalis, 4.66; in the data set with Trypanosoma cruzi, less than 4.30; with Leishmania mexicana, less than 4.30. Moreover, the IC50 in data set [1] came out at 8 µg/mL (≈ 21.6 µM).

Take `O=C(NCCNc1ccnc2cc(Cl)ccc12)NC1CCCCC1`: the pIC50 is 5.78 in the data set with Giardia intestinalis; 5.16 in the data set with Entamoeba histolytica; 4.18 in the data set with Trichomonas vaginalis; less than 4.30 in the data set with Trypanosoma cruzi; less than 4.30 with Leishmania mexicana. Besides, the IC50 in data set [1] was found to be 8 µg/mL (≈ 23.1 µM).

For the molecule `O=C(NCCNc1ccnc2cc(Cl)ccc12)Nc1ccccc1`, the negative-log IC50 (pIC50) in the data set with Giardia intestinalis was 5.93; in the data set with Entamoeba histolytica it was 5.27; in the data set on Trichomonas vaginalis, 4.34; in the data set on Trypanosoma cruzi, less than 4.30; in the data set with Leishmania mexicana it was less than 4.30. In data set [1], this molecule returned an IC50 of 8 µg/mL (≈ 23.5 µM).

In the case of `O=C(NCCNc1ccnc2cc(Cl)ccc12)Nc1ccc(Cl)cc1`, the pIC50 in the data set on Giardia intestinalis is 6.57; in the data set with Entamoeba histolytica, 5.16; in the data set with Trichomonas vaginalis it was 5.02; in the data set on Trypanosoma cruzi it was 4.30; in the data set on Leishmania mexicana, 4.30. Also, in data set [1], the IC50 is 4 µg/mL (≈ 10.7 µM).

For the molecule `O=C(NCCNc1ccnc2cc(Cl)ccc12)Nc1ccc(F)cc1`, the pIC50 with Giardia intestinalis was 6.03; with Entamoeba histolytica, 4.75; with Trichomonas vaginalis it was 4.63; in the data set with Trypanosoma cruzi it was less than 4.30; in the data set on Leishmania mexicana, less than 4.30. Also, the IC50 in data set [1] amounted to 8 µg/mL (≈ 22.3 µM).

Consider `CCOc1ccc(NC(=O)NCCNc2ccnc3cc(Cl)ccc23)cc1`, for which the pIC50 is 6.47 in the data set on Giardia intestinalis; 5.23 in the data set on Entamoeba histolytica; 4.52 in the data set with Trichomonas vaginalis; 4.30 with Trypanosoma cruzi; 4.30 in the data set with Leishmania mexicana. Further, inhibition in data set [1] was half-maximal at 8 µg/mL (≈ 20.8 µM) (IC50).

As for `CCCCOc1ccc(NC(=O)NCCNc2ccnc3cc(Cl)ccc23)cc1`, the pIC50 in the data set on Giardia intestinalis is 8.10; with Entamoeba histolytica, 5.44; in the data set on Trichomonas vaginalis, 5.07; in the data set with Trypanosoma cruzi it was 4.30; in the data set on Leishmania mexicana, 5.00. Moreover, the “Ratio CC50/IC50” value in data set [2] is reported as 625. For the same molecule, in data set [3], the CC50 at 72 h was 5 µM. Half-maximal inhibition in data set [1] (IC50) required 2 µg/mL (≈ 4.84 µM).

Turning to `O=C(NCCNc1ccnc2cc(Cl)ccc12)Nc1ccc([N+](=O)[O-])cc1`, the pIC50 in the data set on Giardia intestinalis is 5.76; in the data set with Entamoeba histolytica, 4.98; with Trichomonas vaginalis, 4.92; with Trypanosoma cruzi, 4.30; in the data set with Leishmania mexicana, 4.30. The molecule further displayed an IC50 in data set [1] of 8 µg/mL (≈ 20.7 µM).

For `NCCNc1ccnc2cc(Cl)ccc12`, the pIC50 in the data set on Giardia intestinalis was 5.90; in the data set on Entamoeba histolytica it was 4.84; in the data set with Trichomonas vaginalis, 4.64; in the data set with Trypanosoma cruzi it was less than 4.30; with Leishmania mexicana it was less than 4.30. This molecule gave a concentration for half-maximal inhibition (IC50) in data set [1] of 8 µg/mL (≈ 36.1 µM).

Consider `O=C(Cn1ccnc1[N+](=O)[O-])NCc1ccccc1` [BENZNIDAZOLE], for which the pIC50 in the data set with Trypanosoma cruzi was 4.46.

Turning to `CCN(CC)CCCC(C)Nc1ccnc2cc(Cl)ccc12` (stereo unspecified) [CHLOROQUINE], the pIC50 with Giardia intestinalis was 6.40; with Entamoeba histolytica, 5.02; in the data set on Trichomonas vaginalis it was 4.52; in the data set on Trypanosoma cruzi, less than 4.30; with Leishmania mexicana, less than 4.30. The molecule further showed an IC50 in data set [1] greater than 8 µg/mL.

`CC[C@@H](CO)NCCN[C@@H](CC)CO` [ETHAMBUTOL]: in data set [1], the IC50 is 4 µg/mL (≈ 19.6 µM).

`N=C(N)c1ccc(OCCCCCOc2ccc(C(=N)N)cc2)cc1` [PENTAMIDINE] showed a pIC50 in the data set on Leishmania mexicana of 4.88.

As to `CC(C)CCOc1ccc(NC(=S)Nc2ccc(OCCC(C)C)cc2)cc1` [TIOCARLIDE], inhibition in data set [1] was half-maximal at 4 µg/mL (≈ 9.99 µM) (IC50).

(Values after ChEMBL document CHEMBL1221297, “Design, synthesis, and in vitro antiprotozoal, antimycobacterial activities of N-{2-[(7-chloroquinolin-4-yl)amino]ethyl}ureas” (Bioorg Med Chem, 2010).)
